The target in this assay is T1, ABHD5 / PLIN1 (luciferase complementation) (Mus musculus, UniProt Q9DBL9).
T1 sequence (Q9DBL9 1-351): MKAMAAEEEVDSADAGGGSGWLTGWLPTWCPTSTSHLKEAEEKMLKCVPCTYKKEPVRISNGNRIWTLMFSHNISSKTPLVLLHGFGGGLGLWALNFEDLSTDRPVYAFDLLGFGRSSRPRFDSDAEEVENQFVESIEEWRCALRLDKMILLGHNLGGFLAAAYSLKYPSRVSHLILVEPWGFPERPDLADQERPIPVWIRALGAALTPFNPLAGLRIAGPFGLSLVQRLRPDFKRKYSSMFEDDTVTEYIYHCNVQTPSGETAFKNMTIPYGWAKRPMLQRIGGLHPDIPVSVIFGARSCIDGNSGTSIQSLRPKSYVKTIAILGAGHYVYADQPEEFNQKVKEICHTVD
T1 sequence (Q8CGN5 1-517 partner): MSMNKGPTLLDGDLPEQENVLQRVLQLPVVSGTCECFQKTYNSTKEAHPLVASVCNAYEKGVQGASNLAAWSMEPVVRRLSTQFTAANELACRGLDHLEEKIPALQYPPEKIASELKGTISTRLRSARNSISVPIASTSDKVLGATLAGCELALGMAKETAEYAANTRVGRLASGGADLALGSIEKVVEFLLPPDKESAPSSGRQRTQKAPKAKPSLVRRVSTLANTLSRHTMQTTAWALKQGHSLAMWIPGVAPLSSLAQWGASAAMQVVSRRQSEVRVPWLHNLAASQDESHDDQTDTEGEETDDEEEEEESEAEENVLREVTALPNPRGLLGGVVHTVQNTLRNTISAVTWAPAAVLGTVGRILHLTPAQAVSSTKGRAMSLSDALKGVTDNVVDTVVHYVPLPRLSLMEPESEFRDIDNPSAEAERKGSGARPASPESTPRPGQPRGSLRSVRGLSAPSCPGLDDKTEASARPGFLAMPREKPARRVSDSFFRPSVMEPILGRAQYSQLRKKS
The experiment in a line: luciferase complementation, disruption of ABHD5-PLIN1 binding. Particulars: mixed 293T lysates, 4 h, room temperature; n=8. It counts as biochemical. Put shortly:
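Lysates are prepared separately from transfected 293T cells and equal amounts of each are combined. Test compound is added in DMSO, with a DMSO vehicle control. After 4 h at room temperature, complementation is read as luciferase activity.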

SMILES strings stand for the structures.

`Cc1ccc2c(CC(=O)N3CCN(S(=O)(=O)c4ccc5c(c4)OCCO5)CC3)coc2c1` [SR-4559] registered a half-inhibitory concentration (IC50) of 510 ± 60 nM.

Take `CCCCNC(=O)Nc1ccc2c(c1)N(C)C(=O)c1ccccc1S2` [SR-4995]: the concentration for half-maximal inhibition (IC50) worked out at 200 ± 30 nM.

By IC50 is commonly meant the concentration needed to halve the response being measured. Read a high IC50 as lower potency.

These data come from paper PMC4862007 (Cell metabolism, 2015).
